The test system of one data set is K562. The data set can be described thus: Antiproliferative activity against human K562 cells assessed as growth inhibition after 48 hrs by SRB assay. The format is functional. As to conditions: K562, 48 h. The method, boiled down:
(§1)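 Cells exposed 48 h at 37 °C, 5% CO2 to 0.25, 2.5, 25 and 250 µg/mL in DMSO/RPMI (final DMSO 0.1%); doxorubicin standard at 0.025–25 µg/mL. Plates fixed with 50% TCA before (T0) and after treatment; protein content read by sulforhodamine B at 540 nm. GI50 (µM) from nonlinear regression of concentration–response curves; triplicate.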

Data set [1] can be described thus: Antiproliferative activity against human HaCaT cells assessed as growth inhibition after 48 hrs by SRB assay. The format is cell-based. The method, boiled down: as §1
A general note: The SRB assay estimates cell density from bound dye.

Another data set deals with U-251. The data set can be described thus: Antiproliferative activity against human U251 cells assessed as growth inhibition after 48 hrs by SRB assay. Type of data set: functional. As to conditions: U-251, 48 h. The essentials: as §1
Data set [2] in a line: Antiproliferative activity against human UACC62 cells assessed as growth inhibition after 48 hrs by SRB assay. The format is functional. As to conditions: UACC-62, 48 h. The essentials:
as §1

In the next data set the test system is MCF7. Nature of the data set: Antiproliferative activity against human MCF7 cells assessed as growth inhibition after 48 hrs by SRB assay. The format is functional. As to conditions: MCF7, 48 h. The method, boiled down: as §1
Data set [3] is described as follows: Antiproliferative activity against human NCI-ADR-RES cells assessed as growth inhibition after 48 hrs by SRB assay. Type of data set: functional. The method, boiled down:
as §1

Data set [4] relates to 786-0. The data set can be described thus: Antiproliferative activity against human 786-0 cells assessed as growth inhibition after 48 hrs by SRB assay. The settings on record: 786-0, 48 h. The format is functional. The essentials: as §1
A further data set concerns NCI-H460. The data set can be described thus: Antiproliferative activity against human NCI-H460 cells assessed as growth inhibition after 48 hrs by SRB assay. Type of data set: functional. As to conditions: NCI-H460, 48 h. The method, boiled down: as §1
Data set [5] in a line: Antiproliferative activity against human PC3 cells assessed as growth inhibition after 48 hrs by SRB assay. As to conditions: PC-3, 48 h. Type of data set: functional. The essentials: as §1
The test system of another data set is HT-29. The data set can be described thus: Antiproliferative activity against human HT-29 cells assessed as growth inhibition after 48 hrs by SRB assay. The format is functional. The settings on record: HT-29, 48 h. The essentials:
as §1

The nature of data set [6]: Antitumor activity against mouse EAT implanted in Balb/C mouse assessed as change in paw volume at 3 mg/kg, ip administered on day 3 post tumor inoculation measured on day 3 by plethysmometer analysis (reference value: 40.2 +/- 7.0%). The format is functional.
Data set [7] in a line: Antitumor activity against mouse EAT implanted in Balb/C mouse assessed as change in paw volume at 3 mg/kg, ip administered on day 3 post tumor inoculation measured on day 6 by plethysmometer analysis (reference value: 86.1 +/- 5.7%). Type of data set: functional.
The nature of data set [8]: Antitumor activity against mouse EAT implanted in Balb/C mouse assessed as change in paw volume at 3 mg/kg, ip administered on day 3 post tumor inoculation measured on day 9 by plethysmometer analysis (reference value: 95.5 +/- 5.2%). Type of data set: functional.
Data set [9] is described as follows: Antitumor activity against mouse EAT implanted in Balb/C mouse assessed as change in paw volume at 3 mg/kg, ip administered on day 3 post tumor inoculation measured on day 12 by plethysmometer analysis (reference value: 125.5 +/- 7.5%). The format is functional.
Data set [10] is described as follows: Antitumor activity against mouse EAT implanted in Balb/C mouse assessed as change in paw volume at 3 mg/kg, ip administered on day 3 post tumor inoculation measured on day 15 by plethysmometer analysis (reference value: 166.5 +/- 6.0%). The format is functional.
Data set [11] relates to 786-0. The data set can be described thus: Cell cycle arrest in human 786-0 cells assessed as accumulation at Sub G1 phase at 1.25 nM after 24 hrs by propidium iodide based flow cytometric analysis (reference value: 3.0 +/- 0.7%). Type of data set: functional.
For data set [12], the system named is 786-0. Nature of the data set: Cell cycle arrest in human 786-0 cells assessed as reduction in G1 phase at 1.25 nM after 24 hrs by propidium iodide based flow cytometric analysis (reference value: 46.7 +/- 0.8%). Type of data set: functional. Details: scale not given: the % may be the effect or the level left.
In data set [13] the test system is 786-0. The data set can be described thus: Cell cycle arrest in human 786-0 cells assessed as accumulation at S phase at 1.25 nM after 24 hrs by propidium iodide based flow cytometric analysis (reference value: 14.6 +/- 1.3%). The format is functional. For orientation: In flow cytometry, cells or beads pass a laser one at a time.
For data set [14], the system named is 786-0. The data set can be described thus: Cell cycle arrest in human 786-0 cells assessed as accumulation at G2/M phase at 1.25 nM after 24 hrs by propidium iodide based flow cytometric analysis (reference value: 35.7 +/- 0.9%). The format is functional.
A short description of data set [15]: Antitumor activity against mouse EAT implanted in Balb/C mouse assessed as change in paw volume at 40 mg/kg, po administered on day 3 post tumor inoculation measured on day 3 by plethysmometer analysis (reference value: 40.2 +/- 7.0%). The format is functional.
The nature of data set [16]: Antitumor activity against mouse EAT implanted in Balb/C mouse assessed as change in paw volume at 40 mg/kg, po administered on day 3 post tumor inoculation measured on day 6 by plethysmometer analysis (reference value: 86.1 +/- 5.7%). The format is functional.
A short description of data set [17]: Antitumor activity against mouse EAT implanted in Balb/C mouse assessed as change in paw volume at 40 mg/kg, po administered on day 3 post tumor inoculation measured on day 9 by plethysmometer analysis (reference value: 95.5 +/- 5.2%). Type of data set: functional.
Data set [18] is described as follows: Antitumor activity against mouse EAT implanted in Balb/C mouse assessed as change in paw volume at 40 mg/kg, po administered on day 3 post tumor inoculation measured on day 12 by plethysmometer analysis (reference value: 125.5 +/- 7.5%). The format is functional.
Data set [19] is described as follows: Antitumor activity against mouse EAT implanted in Balb/C mouse assessed as change in paw volume at 40 mg/kg, po administered on day 3 post tumor inoculation measured on day 15 by plethysmometer analysis (reference value: 166.5 +/- 6.0%). Type of data set: functional.

A value given as a limit tells only on which side of the number the result lay.

A word on the GI50: it is the concentration at which growth is held to half of that of the control.

Turning to `S=C(N/N=C/c1cccs1)Nc1cccc2ccccc12`, the GI50 in the data set with K562 is 1.8 µM; in the data set with U-251, 12.7 µM; in data set [2], above 100 µM; in the data set on MCF7, above 100 µM; in data set [3], 6.6 µM; in the data set on 786-0 [4], 15.2 µM. The concentration for 50% growth inhibition (GI50) (with NCI-H460; in data set [5]; with HT-29) was above 100 µM in each case. Further, the 50% growth inhibitory concentration (GI50) at 48 h in [1] was 82.4 µM.
With `Cc1ccc(NC(=S)N/N=C/c2cccs2)cc1`, the concentration for 50% growth inhibition (GI50) in the data set with K562 was below 0.9 µM; with U-251, 12.6 µM; in data set [2], 16.8 µM; in the data set on MCF7, 38.6 µM; in [3], 4.8 µM; with 786-0 [4] it was 19.5 µM. The GI50 was 80.6 µM in the data set on NCI-H460, 29.7 µM in data set [5] and above 100 µM in the data set with HT-29. Further, the GI50 at 48 h in data set [1] is 17.6 µM.
Regarding `S=C(N/N=C/c1cccs1)Nc1ccc(Cl)cc1`, the GI50 was 2 µM in the data set with K562; 8.3 µM in the data set on U-251; 15.8 µM in [2]; above 100 µM in the data set with MCF7; 2.8 µM in [3]; 7.4 µM with 786-0 [4]. The GI50 (in the data set with NCI-H460; in data set [5]; in the data set on HT-29) was above 100 µM each time. Also, in [1], the GI50 at 48 h amounted to 14.7 µM.
In the case of `S=C(N/N=C/c1cccs1)Nc1ccccc1`, the GI50 with K562 was 16.7 µM; in the data set on U-251, 74.7 µM; in data set [2] it was above 100 µM; in the data set with MCF7, 94.6 µM; in data set [3], above 100 µM; with 786-0 [4], 50.4 µM. Besides, the GI50 (in the data set with NCI-H460; in data set [5]; in the data set with HT-29) was above 100 µM each time. For the same molecule, the GI50 at 48 h in [1] is above 100 µM.
Take `CCc1ccc(NC(=S)N/N=C/c2cccs2)cc1`: the GI50 in the data set with K562 is 1.6 µM; with U-251, above 100 µM; in [2], above 100 µM; in the data set on MCF7, above 100 µM; in [3], above 100 µM; in the data set on 786-0 [4] it was 82.6 µM. Further, the GI50 (in the data set with NCI-H460; in [5]; in the data set on HT-29) was above 100 µM in each case. Besides, in data set [1], the GI50 at 48 h amounted to 17.6 µM.
Take `S=C(NCCc1ccccc1)N/N=C/c1cccs1`: the 50% growth inhibitory concentration (GI50) (with K562; with U-251; in data set [2]; in the data set with MCF7; in data set [3]; in the data set on 786-0 [4]) was above 100 µM in each case. Besides, the GI50 (in the data set with NCI-H460; in [5]; in the data set on HT-29) was above 100 µM in each case. The GI50 at 48 h in data set [1] was above 100 µM.
Take `C=CCNC(=S)N/N=C/c1cccs1`: the 50% growth inhibitory concentration (GI50) with K562 was 6 µM; with U-251, above 100 µM; in [2], above 100 µM; in the data set with MCF7 it was above 100 µM; in data set [3], above 100 µM; with 786-0 [4], 21.2 µM. Further, the GI50 (with NCI-H460; in data set [5]; in the data set with HT-29) was above 100 µM throughout. In addition, the GI50 at 48 h in [1] was above 100 µM.
Take `COc1cccc2c1C(=O)c1c(O)c3c(c(O)c1C2=O)C[C@@](O)(C(=O)CO)C[C@@H]3O[C@H]1C[C@H](N)[C@H](O)[C@H](C)O1` [DOXORUBICIN]: the GI50 in the data set on K562 was below 0.046 µM; in the data set with U-251 it was below 0.046 µM; in data set [2], 0.05 µM; in the data set on MCF7 it was below 0.046 µM; in data set [3], 0.21 µM; with 786-0 [4], below 0.046 µM. Besides, the 50% growth inhibitory concentration (GI50) was below 0.046 µM in the data set with NCI-H460, 0.13 µM in [5] and 0.3 µM in the data set on HT-29. Further, the GI50 at 48 h in data set [1] is below 0.046 µM. The Activity in [6] came out at 43.7%; in [7], 55.6%; in data set [8], 69.8%; in data set [9], 39.6%; in data set [10], 97.9%.
As to `S=C(N/N=C/c1cccs1)Nc1cccnc1`, the GI50 is 16.4 µM in the data set with K562; 26 µM with U-251; above 100 µM in data set [2]; above 100 µM in the data set with MCF7; above 100 µM in data set [3]; 5.6 µM in the data set with 786-0 [4]. Also, the GI50 with NCI-H460 was 45.9 µM; in data set [5], above 100 µM; with HT-29, above 100 µM. For the same molecule, the GI50 at 48 h in [1] is 45.4 µM.
Take `COc1cc2c(c(OC)c1OC)-c1ccc(OC)c(=O)cc1[C@@H](NC(C)=O)CC2` [COLCHICINE]: the Activity with 786-0 [11] came out at 8.9%; with 786-0 [12], 21.5%; in the data set with 786-0 [13], 12.6%; in the data set with 786-0 [14], 57.5%.
With `COc1ccc(NC(=S)N/N=C/c2cccs2)cc1`, the GI50 in the data set on K562 is 1.7 µM; in the data set with U-251, above 100 µM; in [2] it was above 100 µM; in the data set with MCF7, above 100 µM; in [3] it was above 100 µM; in the data set with 786-0 [4], above 100 µM. The GI50 (in the data set on NCI-H460; in [5]; in the data set on HT-29) was above 100 µM in each case. The GI50 at 48 h in data set [1] was above 100 µM.
Turning to `CN1C(C(=O)Nc2ccccn2)=C(O)c2ccccc2S1(=O)=O` [PIROXICAM], the Activity in data set [15] was 42.2%; in data set [16], 57.2%; in [17], 52.3%; in data set [18], 34.9%; in data set [19] it was 47.3%.

Values taken from ChEMBL document CHEMBL3734720, “Synthesis of thiophene-thiosemicarbazone derivatives and evaluation of their in vitro and in vivo antitumor activities” (Eur J Med Chem, 2015).
